The values below come from ChEMBL document CHEMBL2417390 (J Med Chem, 2013).

In one test the target is T1, Aromatase (Homo sapiens, UniProt P11511).
T1 sequence (P11511 whole entry): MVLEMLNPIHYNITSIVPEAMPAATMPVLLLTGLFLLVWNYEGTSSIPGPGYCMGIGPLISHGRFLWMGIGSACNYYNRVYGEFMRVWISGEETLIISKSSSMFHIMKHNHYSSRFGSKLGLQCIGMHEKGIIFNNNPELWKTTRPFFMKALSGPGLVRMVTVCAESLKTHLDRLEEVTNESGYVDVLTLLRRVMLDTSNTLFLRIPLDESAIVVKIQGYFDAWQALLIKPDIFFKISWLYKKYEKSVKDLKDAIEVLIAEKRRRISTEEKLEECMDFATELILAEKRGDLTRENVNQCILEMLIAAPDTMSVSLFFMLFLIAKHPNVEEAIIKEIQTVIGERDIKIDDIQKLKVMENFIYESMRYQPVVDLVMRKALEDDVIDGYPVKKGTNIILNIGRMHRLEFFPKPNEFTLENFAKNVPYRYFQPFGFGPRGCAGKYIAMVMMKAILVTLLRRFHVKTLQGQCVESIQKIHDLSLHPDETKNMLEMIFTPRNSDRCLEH
The test is described as follows: Inhibition of CYP19 in human placental microsomes using [1beta-3H]androstenedione as substrate by 3H2O-method. Details: species or system Placenta. The procedure, abridged:
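Human placental microsomes as the aromatase source. Product formation was read by the 3H2O release method with [1β-3H]androstenedione at 500 nM as substrate.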

The target of another test is Cytochrome P450 3A4 (Homo sapiens, UniProt P08684). The test is described as follows: Inhibition of recombinant CYP3A4 (unknown origin) expressed in baculovirus-infected insect microsomes. The format is ADME, Microsome. The procedure, abridged: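 Recombinant CYP3A4 in baculovirus-infected insect microsomes (Supersomes), assayed following the supplier's protocol.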
Chain of Cytochrome P450 3A4 (P08684 whole entry): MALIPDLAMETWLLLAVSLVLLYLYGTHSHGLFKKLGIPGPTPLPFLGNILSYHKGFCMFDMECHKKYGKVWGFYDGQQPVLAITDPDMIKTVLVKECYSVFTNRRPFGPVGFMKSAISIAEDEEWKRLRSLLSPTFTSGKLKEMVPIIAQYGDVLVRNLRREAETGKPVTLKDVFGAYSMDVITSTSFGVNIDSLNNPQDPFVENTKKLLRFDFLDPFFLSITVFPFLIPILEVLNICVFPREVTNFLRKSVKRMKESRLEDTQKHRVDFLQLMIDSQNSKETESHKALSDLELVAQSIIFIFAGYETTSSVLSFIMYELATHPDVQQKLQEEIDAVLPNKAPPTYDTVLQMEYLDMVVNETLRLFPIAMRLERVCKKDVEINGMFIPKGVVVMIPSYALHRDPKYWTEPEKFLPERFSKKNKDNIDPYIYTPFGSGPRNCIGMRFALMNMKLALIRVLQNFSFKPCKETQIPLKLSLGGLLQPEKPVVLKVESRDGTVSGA

The next test is filed under the species Homo sapiens. Description: Selectivity factor, ratio of IC50 for human CYP11B1 to IC50 for human CYP11B2.
Test [1] concerns the target T2, Cytochrome P450 11B1, mitochondrial (Homo sapiens, UniProt P15538).
T2 sequence (P15538 whole entry): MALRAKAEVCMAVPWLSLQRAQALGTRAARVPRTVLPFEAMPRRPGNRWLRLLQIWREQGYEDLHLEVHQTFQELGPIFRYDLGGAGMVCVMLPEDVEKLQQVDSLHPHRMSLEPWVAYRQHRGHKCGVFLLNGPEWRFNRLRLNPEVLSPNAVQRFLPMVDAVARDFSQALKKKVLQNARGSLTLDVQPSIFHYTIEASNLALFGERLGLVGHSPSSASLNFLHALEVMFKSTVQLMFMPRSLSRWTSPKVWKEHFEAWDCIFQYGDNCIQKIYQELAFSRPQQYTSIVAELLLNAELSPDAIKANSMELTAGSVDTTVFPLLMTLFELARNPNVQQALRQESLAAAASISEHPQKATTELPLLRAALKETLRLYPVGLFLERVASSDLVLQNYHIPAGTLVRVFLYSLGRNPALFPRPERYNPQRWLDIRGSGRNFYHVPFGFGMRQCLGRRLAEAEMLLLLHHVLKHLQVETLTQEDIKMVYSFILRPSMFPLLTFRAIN
The test is described as follows: Inhibition of human CYP11B1 expressed in hamster V79MZh cells using [1,2-3H]-11-deoxycorticosterone as substrate. The format is cell-based.

The target of test [2] is T3, Cytochrome P450 11B2, mitochondrial (Homo sapiens, UniProt P19099).
T3 sequence (P19099 whole entry): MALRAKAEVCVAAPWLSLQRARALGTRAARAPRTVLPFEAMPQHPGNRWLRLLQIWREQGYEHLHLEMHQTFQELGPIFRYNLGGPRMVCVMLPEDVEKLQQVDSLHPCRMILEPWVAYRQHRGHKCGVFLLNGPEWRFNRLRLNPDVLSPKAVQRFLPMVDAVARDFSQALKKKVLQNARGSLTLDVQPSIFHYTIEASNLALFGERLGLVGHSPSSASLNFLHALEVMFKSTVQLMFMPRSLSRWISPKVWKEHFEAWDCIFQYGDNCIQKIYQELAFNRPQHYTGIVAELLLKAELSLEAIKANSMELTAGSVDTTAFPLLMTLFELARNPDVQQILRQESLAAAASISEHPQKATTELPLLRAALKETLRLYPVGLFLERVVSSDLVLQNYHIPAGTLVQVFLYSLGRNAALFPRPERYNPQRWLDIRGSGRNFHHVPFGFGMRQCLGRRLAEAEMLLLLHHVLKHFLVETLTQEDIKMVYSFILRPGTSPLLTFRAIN
Description: Inhibition of human CYP11B2 expressed in hamster V79MZh cells using [1,2-3H]-11-deoxycorticosterone as substrate. The format is cell-based.

In test [3] the target is T4, Steroid 17-alpha-hydroxylase/17,20 lyase (Homo sapiens, UniProt P05093).
T4 sequence (P05093 whole entry): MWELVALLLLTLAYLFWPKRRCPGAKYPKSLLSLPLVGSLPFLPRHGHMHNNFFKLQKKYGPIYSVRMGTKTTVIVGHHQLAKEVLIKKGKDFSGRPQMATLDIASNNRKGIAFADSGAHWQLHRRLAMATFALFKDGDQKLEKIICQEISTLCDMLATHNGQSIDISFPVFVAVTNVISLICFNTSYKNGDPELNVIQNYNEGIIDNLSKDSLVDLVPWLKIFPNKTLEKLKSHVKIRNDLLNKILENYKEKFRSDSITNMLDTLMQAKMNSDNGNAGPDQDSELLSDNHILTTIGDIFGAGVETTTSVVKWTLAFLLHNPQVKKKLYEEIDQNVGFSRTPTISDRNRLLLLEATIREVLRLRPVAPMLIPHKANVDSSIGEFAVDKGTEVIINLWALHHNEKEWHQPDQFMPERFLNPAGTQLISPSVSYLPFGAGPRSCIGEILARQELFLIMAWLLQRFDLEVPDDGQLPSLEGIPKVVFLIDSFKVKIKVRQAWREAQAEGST
Description: Inhibition of human CYP17 expressed in Escherichia coli using 1,2[3H]-progesterone as substrate in presence of NADPH. The essentials: (§1)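 Human CYP17 was recombinantly expressed in E. coli. The substrate was progesterone at 25 µM, with NADPH as cofactor.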

For test [4], the target named is T4, Steroid 17-alpha-hydroxylase/17,20 lyase. The test is described as follows: Inhibition of human CYP17. The procedure, abridged: as §1
For test [5], the target named is T3, Cytochrome P450 11B2, mitochondrial. Description: Inhibition of human CYP11B2.
Test [6] deals with T4, Steroid 17-alpha-hydroxylase/17,20 lyase. Description: Inhibition of human CYP17 expressed in Escherichia coli using 1,2[3H]-progesterone as substrate at 2000 nM in presence of NADPH relative to control. To be noted: read-out: INH.

Regarding `COc1ccc2ccc(-c3cncc(O)c3)c(Cl)c2c1`, the 50% inhibitory concentration (IC50) on Aromatase was over 2000 nM; on Cytochrome P450 3A4, 6720 nM; in test [1], 7100 nM; in test [2] it was 13 nM; in test [3], 11 nM. The Ratio IC50 in the test filed under Homo sapiens is 546.
With `COc1cncc(-c2ccc3ccc(OC)cc3c2Cl)c1`, the IC50 at Aromatase is over 2000 nM; on Cytochrome P450 3A4 it was over 10000 nM; in test [1], 447 nM; in [2], 24 nM; in test [3], 94 nM. In addition, the Ratio IC50 in the test filed under Homo sapiens worked out at 19.
In the case of `COc1ccc2ccc(-c3cccnc3)c(Cl)c2c1`, the IC50 on Aromatase is over 2000 nM; on Cytochrome P450 3A4, 3560 nM. Also, the Ratio IC50 in the test listed under Homo sapiens was determined as 94.
`COc1ccc2ccc(-c3cncc(F)c3)c(Cl)c2c1`: the half-inhibitory concentration (IC50) is over 2000 nM on Aromatase; over 10000 nM on Cytochrome P450 3A4; 1410 nM in [1]; 38 nM in [2]; 454 nM in [3]. Besides, the Ratio IC50 in the test filed under Homo sapiens was 37.
Regarding `Oc1cncc(-c2ccc3ccc(O)cc3c2Cl)c1`, the IC50 against Aromatase was over 2000 nM; on Cytochrome P450 3A4 it was 5050 nM; in test [1] it was 2820 nM; in test [2] it was 27 nM; in test [3], 16 nM. The Ratio IC50 in the test listed under Homo sapiens came to 104.
For `COc1ccc2ccc(-c3cncc4ccccc34)c(Cl)c2c1`, the IC50 was over 2000 nM against Aromatase; over 10000 nM on Cytochrome P450 3A4; 362 nM in test [1]; 54 nM in test [2]; 294 nM in test [3]. Further, the Ratio IC50 in the test listed under Homo sapiens amounted to 7.
For the compound `c1cncc(-c2ccc3ccccc3c2)c1`, in test [4], the IC50 was determined as 3000 nM.
With `COc1cncc(-c2ccc3ccc(O)cc3c2Cl)c1`, the concentration for half-maximal inhibition (IC50) is over 2000 nM at Aromatase; 4200 nM on Cytochrome P450 3A4; 245 nM in [1]; 15 nM in test [2]; 185 nM in [3]. In the test listed under Homo sapiens, the Ratio IC50 was found to be 16.
`COc1ccc2ccc(-c3cccnc3)c(F)c2c1`: the IC50 on Aromatase is over 2000 nM; at Cytochrome P450 3A4, over 10000 nM; in test [1] it was 1610 nM; in [2], 17 nM; in test [3], 106 nM. For the same compound, the Ratio IC50 in the test listed under Homo sapiens stood at 95.
Consider `COc1ccc2ccc(-c3cccnc3)cc2c1`, for which the values for the IC50 (in test [4]; in test [5]; on Aromatase) were 721 nM, 68 nM and over 2000 nM, respectively.
`Oc1ccc2ccc(-c3cccnc3)c(Cl)c2c1`: the IC50 at Aromatase is over 2000 nM; on Cytochrome P450 3A4, 1760 nM; in test [1], 235 nM; in test [2], 26 nM; in test [3], 64 nM. The Ratio IC50 in the test filed under Homo sapiens came to 9.
Regarding `N#Cc1ccc(C2CCCc3cncn32)cc1` (stereo not drawn) [FADROZOLE], the inhibition at 2 µM in test [6] is under 5%.
Regarding `Oc1ccc2ccc(-c3cccnc3)c(F)c2c1`, the IC50 against Aromatase is over 2000 nM; on Cytochrome P450 3A4 it was 1260 nM; in test [1] it was 1160 nM; in test [2], 30 nM; in [3], 523 nM. The Ratio IC50 in the test filed under Homo sapiens came out at 39.
`COc1ccc2ccc(-c3cccnc3)c(Cl)c2c1F`: the concentration for half-maximal inhibition (IC50) is over 2000 nM against Aromatase; 1010 nM on Cytochrome P450 3A4; 2930 nM in test [1]; 28 nM in test [2]; 147 nM in test [3]. Besides, the Ratio IC50 in the test listed under Homo sapiens was found to be 104.
Take `Oc1ccc2ccc(-c3cncnc3)c(Cl)c2c1`: the IC50 is over 2000 nM at Aromatase; 2150 nM at Cytochrome P450 3A4; 2430 nM in test [1]; 22 nM in test [2]; 1520 nM in test [3]. Besides, the Ratio IC50 in the test filed under Homo sapiens was determined as 110.
In the case of `Oc1ccc2ccc(-c3cncc4ccccc34)c(Cl)c2c1`, the IC50 at Aromatase was over 2000 nM; at Cytochrome P450 3A4, 1740 nM; in test [1], 238 nM; in [2] it was 66 nM; in [3] it was 1030 nM. Further, in the test listed under Homo sapiens, the Ratio IC50 amounted to 4.
Regarding `COc1ccc2ccc(-c3cncnc3)c(Cl)c2c1`, the IC50 against Aromatase is over 2000 nM; on Cytochrome P450 3A4, over 10000 nM; in test [1], 12300 nM; in test [2] it was 72 nM; in test [3], 632 nM. For the same compound, in the test filed under Homo sapiens, the Ratio IC50 amounted to 170.
Consider `Oc1ccc2ccc(-c3cncc(F)c3)c(Cl)c2c1`, for which the 50% inhibitory concentration (IC50) against Aromatase is over 2000 nM; on Cytochrome P450 3A4 it was 3580 nM; in [1], 450 nM; in test [2], 33 nM; in [3], 525 nM. Further, in the test filed under Homo sapiens, the Ratio IC50 was determined as 15.
In the case of `Oc1ccc2ccc(-c3cccnc3)c(Cl)c2c1F`, the IC50 against Aromatase was over 2000 nM; at Cytochrome P450 3A4 it was over 10000 nM; in [1], 224 nM; in test [2], 25 nM; in test [3], 375 nM. Further, the Ratio IC50 in the test filed under Homo sapiens stood at 9.
